Assay outcomes as filed in PubChem BioAssay.
Only a selection was taken, and hits are over-represented in it overall.
DTT redox prof – compounds producing H2O2 with reducing agent – biochemical, NIH compound library profiling, artefact control for MLSCN library redox annotation, primary screen. 0.03% of 200,000 active. activation, % at 10 µM. AID 878, 2007. DTT-dependent redox cycling H2O2, phenol red/HRP absorbance; 100% = 100 µM peroxide control, 0% = buffer;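 active means activation of at least 50% relative to the plate's high and low controls in the primary single-dose screen; inactive means activation below 50%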;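 further: compound incubated with DTT at 0.8 mM final as the reducing agent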
Hep lipid drop – inhibitors of hepatocyte lipid droplet formation, primary screen, imaging, high-throughput imaging, BODIPY stain; AML12 mouse hepatocytes, oleate lipid droplets; inhibition, % at 6.5 µM; 0.4% of 240,000 active; AID 1656, 2009;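 active means lipid droplet intensity inhibited by at least 50%, with more than 500 cells counted; inconclusive means wells with under 300 cells, treated as cytotoxic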
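Technique: fluorescence imaging, 20x objective, two fields per well / Assay system: AML12 hepatocytes (mouse) / Measure: % inhibition of lipid droplet signal / Doses: 6.5 µM single-point dosing / Incubation: overnight exposure / Reagent: 100 µM oleic acid challenge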
Lmaj promast – Leishmania major promastigote growth inhibition, primary screen; Leishmania major promastigotes, resazurin fluorescence viability; inhibition, % at 10 µM; 9% of 200,000 active; AID 1063, 2008; in the data active means inhibition above about 50%;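 further: promastigotes grown with compound for 44 hours at 28 °C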
T cruzi inh – inhibitors of intracellular T. cruzi growth, primary screen, luminescence, NIH3T3 host cells; inhibition, % (no concentration beside the values); T. cruzi beta-gal in NIH3T3, 90 h; 1.4% of 300,000 active;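 active means mean inhibition across valid replicates above about 55%, limit read from the data; inconclusive means mean below that limit but half or more replicates reach it; inactive means mean below it, under half of replicates reach it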;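 further: signal also drops with host cell toxicity which is not excluded here; 0% = plate median of DMSO wells and 100% = zero luminescence signal; higher percent means less beta-gal luminescence so fewer parasites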
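System – NIH/3T3 host cells with β-galactosidase reporter T. cruzi · Doses – single 50 nL compound addition per well in DMSO · Reagent – 5000 T. cruzi trypomastigotes/well · Medium – Low-serum DMEM with 2% FBS · Timing – ≥90 h infection period, 3 h prior cell attachment · Evaluation – parasite load inhibition, % · Technique – GalScreen luminescence, 60 min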
MPTP inh – mitochondrial permeability transition pore inhibitors, primary screen, biochemical, isolated mouse mitochondria, absorbance; 1.4% of 360,000 active; AID 602449, 2012; inhibition, % at 10 µM; Ca2+ swelling absorbance, 30 min;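 active means inhibition of 50% or more, scaled per plate between neutral and stimulator controls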;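 further: 0% = DMSO wells given calcium and 100% = 1 mM EGTA wells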
Lipid drop inh – hepatocyte lipid droplet accumulation inhibitors, confirmation, imaging, AML12 mouse hepatocytes, single concentration, high-content; shares compounds with Hep lipid drop; BODIPY lipid droplet imaging; droplets induced with 100 µM oleic acid; inhibition, % at 5.2 µM; 65% of 870 active; AID 463183, 2010;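 active means inhibition of lipid droplet metric at least 50%, with more than 300 cells in each of four replicates; inconclusive means wells under 300 cells, flagged as toxic or low count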;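 further: plate controls were DMSO with oleic acid for no effect and 5 µM Triacsin-C for full effect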
AML12 tox img – AML12 hepatocyte cytotoxicity, counter-screen for hepatic lipid droplet formation project, imaging, DAPI nuclear morphology imaging | shares compounds with Hep lipid drop | AML12 mouse hepatocytes; hits give high values; cells fed 100 µM oleate overnight | z-score at 5 µM | 3% of 870 active; in the data active means z-score above about 6.3;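 further: compound exposure lasted overnight at 37 °C before fixation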
AML12 tox conf – AML12 hepatocyte cytotoxicity, confirmation, cytotoxicity control for hepatic lipid droplet formation project, cell-based, single concentration. AML12 mouse hepatocyte viability, ATP luminescence; cells loaded with 100 µM oleic acid. shares compounds with Hep lipid drop. 530 tested, under 10 active. cytotoxicity, % at 50 µM;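 active means cytotoxicity above 50% in each of four replicates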;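 further: compound exposure lasted overnight at 37 °C before the ATP read; 0% = DMSO-treated cells and 100% = wells with no cells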
The depositor's hits bear a star; ? = inconclusive; . = no result given.

SMILES	DTT redox prof	Hep lipid drop	Lmaj promast	T cruzi inh	MPTP inh	Lipid drop inh	AML12 tox img	AML12 tox conf
Cc1[nH]n(-c2ccccc2)c(=O)c1N=Nc1ccc(Cl)cc1	.	53.7*	.	-29.2	1.7	51.2	0.571	.
CCN1CCN(c2c(/C=C3\SC(=S)N(Cc4ccco4)C3=O)c(C)c(C#N)c(=O)n2C)CC1	.	64.9*	.	-15.1	-4.9	9.0	-0.444	.
COc1cc(SC)ccc1C(=O)OC(C)C(=O)Nc1ccc(NC(C)=O)cc1 (stereo unspecified)	.	59.4*	.	-1.7	-2.2	86.8*	-0.92	12.1
CC1CCc2c(sc3ncn(CC(=O)N=Nc4c(O)[nH]c5ccccc45)c(=O)c23)C1 (stereo unspecified)	.	9.2	.	8.9	37.0	.	.	.
NC1=NC2CS(=O)(=O)CC2S1 (stereo unspecified)	-0.4	-1.0	-5.3	1.1	-4.1	.	.	.
CS(=O)(=O)N(CC(=O)Nc1ccccc1Br)Cc1ccccc1	.	56.2*	.	-6.1	0.2	66.7*	-0.761	8.8
COc1ccc(CCn2ccc(O)c(Cc3ccc(Cl)cc3)c2=O)cc1OC	1.1	61.0*	20.1	6.2	0.7	106.1*	0.554	4.0
CCCN(CCC)C(=O)CSc1nc2n[nH]c(C)c2c(=N)n1-c1ccc(OCC)cc1	-0.5	.	38.4	.	-0.8	.	.	.
CC1(C)NC(=O)N(CC(=O)N2CCN(c3cccc(Cl)c3)CC2)C1=O	.	.	.	.	-0.7	.	.	.
CCC(=O)Nc1c2c(nn1-c1ccc(C)cc1)CS(=O)(=O)C2	.	57.0*	.	-8.2	-1.0	35.2	0.254	.
Cc1[nH]n(-c2ccccc2)c(=O)c1N=Nc1ccc(C(=O)O)cc1	.	51.2*	.	12.1	-0.1	31.2	-0.375	.
CCN(C(=O)COC(=O)CNC(=O)c1ccc(C)s1)c1ccccc1	-0.3	-0.5	-3.0	-8.1	-0.3	.	.	.
N#C/C(=C\c1ccc(-c2ccccc2[N+](=O)[O-])o1)C(=O)Nc1nc(-c2cccs2)cs1	1.2	72.1*	0.8	-22.5	20.7	101.2*	-0.469	0.6
CCCCCc1ccc(-c2cn(Cc3ccc(C)cc3)nn2)cc1	.	.	.	-20.3	0.0	.	.	.
CC(C)(C)c1ccc(-c2csc(NNC3=NCCCCC3)n2)cc1	-1.9	59.7*	40.2	45.7	1.0	99.8*	-0.647	12.3
COc1cc(C(=S)N2CCOCC2)cc(OC)c1OC(=O)c1ccccc1[N+](=O)[O-]	.	56.4*	.	0.9	0.1	29.6	-0.226	.
Cc1cccc(C(C(=O)NC2CCCC2)N(C(=O)c2csnn2)C2CCCC2)c1 (stereo unspecified)	.	77.4*	.	6.9	-1.8	73.7*	-0.493	12.0
COc1cc(NC(=O)c2oc3ccccc3c2C)ccc1NC(=O)c1ccco1	.	102.0*	.	22.6	0.4	110.6*	0.0321	18.8
Cc1cc(C(=O)Nc2ccc(F)cc2F)on1	.	0.8	.	-9.3	-1.0	.	.	.
CCC(C)(C)NC(=O)C(c1ccc(OC)cc1)N(CC1CCCO1)C(=O)CCC(=O)Nc1cc(C)on1 (stereo unspecified)	-0.4	78.9*	-3.3	-27.3	-2.1	90.8*	-0.481	11.4
COc1ccc(C=C(NC(=O)c2ccccc2)C(=O)O)cc1OC	.	.	.	.	-1.4	.	.	.
CCCCN(CC)Cc1ccc(CNC(=S)Nc2c(C)cc(C)cc2C)o1	-0.9	-14.7	22.1	12.8	2.1	.	.	.
CC(C)CCC[C@](C)(O)c1ccc(C(=O)O)cc1O	.	.	.	.	-0.5	.	.	.
Cc1c(Cl)cccc1NC(=O)Nc1cc(C(C)(C)C)on1	.	46.7	.	19.2	-0.7	.	.	.
CCOc1ccc(CCNC(=O)Nc2ccccc2C)cc1OCC	.	103.7*	.	-13.5	0.7	101.5*	0.00741	7.1
SMILES	DTT redox prof	Hep lipid drop	Lmaj promast	T cruzi inh	MPTP inh	Lipid drop inh	AML12 tox img	AML12 tox conf
CCCCN1C(=O)/C(=C/C=C2\Oc3ccccc3N2CC)SC1=S	-0.2	69.0*	-2.2	12.1	2.8	113.2*	-0.504	13.8
Cc1ccc(N2C(=O)N(CC(=O)Nc3ccc(C)c(C)c3)C(=O)C2C)cc1 (stereo unspecified)	.	.	.	-11.7	1.0	.	.	.
Cc1cccc(S(=O)(=O)N(C)C[C@@H]2OCc3cn(nn3)CCCC(=O)N([C@H](C)CO)C[C@H]2C)c1	.	.	.	.	0.0	.	.	.
O=C(c1ccccc1-c1ncc[nH]1)N1CCc2c([nH]c3ccccc23)C1c1ccccn1 (stereo unspecified)	-1.4	9.4	9.9	12.6	2.1	.	.	.
CCOc1ccc(CCNC(=O)Cn2nc(C)c3c(C)n(-c4ccccc4)nc3c2=O)cc1OCC	.	90.6*	.	23.2	-1.4	93.3*	-0.624	8.1
CCC(C)(C)NC(=O)C(c1sccc1C)N(Cc1ccco1)C(=O)c1csnn1 (stereo unspecified)	.	57.5*	.	8.9	2.6	69.8*	-0.471	11.8
Cc1ccc(-c2cc(-c3c(C)nn(C)c(=O)c3N)[nH]n2)cc1	.	56.2*	.	-4.5	6.5	78.6*	-0.359	.
COc1cccc(CNC(=O)CCNC(=O)C2CCN(S(=O)(=O)c3ccccc3)CC2)c1	.	59.6*	.	6.2	-1.5	81.3*	-0.739	13.3
CCOc1ccc(-n2c(SCC(=O)Nc3ccc(CC)cc3)nc3n[nH]c(C)c3c2=N)cc1	-0.5	51.0*	-5.2	5.2	3.0	3.5	-0.827	.
COc1cc(/C=C(\C#N)C(=O)NC2CCCCC2)ccc1OCc1ccc(C(=O)O)cc1	-0.2	0.5	12.4	2.3	-1.1	.	.	.
COc1ccc(S(=O)(=O)N2CCOCC2)cc1NC(=O)CCOc1ccc(C(C)(C)C)cc1	.	.	.	.	1.6	.	.	.
CCn1cc(C(=O)NNC(=O)c2ccc(Cl)cc2)c(=O)c2ccc(C)nc21	-0.7	19.4	10.7	-18.7	-1.3	.	.	.
COc1cccc(C(=O)N2CCN(C3CCN(Cc4ccccc4)CC3)CC2)c1OC	.	-10.4	.	-6.1	0.6	.	.	.
CCOc1ccc(CCNC(=O)c2nnc(Cc3ccc(F)cc3)o2)cc1OCC	0.6	101.6*	-6.3	7.5	-0.3	106.0*	-0.348	10.1
CCCN1C(=O)/C(=C2/C=Cc3ccccc3N2CC)SC1=S	0.7	84.9*	-5.6	30.3	8.0	105.3*	-0.132	12.9
O=C(CSc1ccc(Cl)cc1)N1CCN(c2ncc(C(F)(F)F)cc2Cl)CC1	2.0	5.2	-4.3	35.5	17.7	.	.	.
COC(=O)c1sc(NC(=O)c2cc(C)on2)nc1C	.	-0.9	.	-23.2	1.9	.	.	.
